Drawing on ChEMBL document CHEMBL5365542, “Difluoromethyl-1,3,4-oxadiazoles Are Selective, Mechanism-Based, and Essentially Irreversible Inhibitors of Histone Deacetylase 6” (J Med Chem, 2023), this text covers inhibition for two molecules.

Experiment [1] deals with Histone deacetylase 1 (Homo sapiens) (UniProt Q13547). Description: Inhibition of C-terminal 6His/FLAG tagged human recombinant HDAC1 (1 to 482 residues) […] expressed in Sf9 insect cells using Z-Lys(Ac)-AMC as fluorogenic substrate at 10 uM preincubated for 60 mins followed by substrate addition and measured after 90 mins by microplate reader analysis relative to control. Conditions: time 150.0 min. The essentials:
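Human recombinant enzyme was preincubated with 3-fold inhibitor dilutions for 60 min at 25 °C in Tris-HCl pH 8.0 buffer with BSA. ZMAL (75 μM solution) was then added, and the mix was incubated 90 min at 37 °C (max 1% DMSO). Trypsin was added for 30 min at 37 °C, and fluorescence was read at ex 355/em 460. Tested at least twice in duplicate.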

For experiment [2], the system named is T1, Histone deacetylase 6 (Danio rerio), F8W4B7 [H573A].
T1 sequence (whole entry): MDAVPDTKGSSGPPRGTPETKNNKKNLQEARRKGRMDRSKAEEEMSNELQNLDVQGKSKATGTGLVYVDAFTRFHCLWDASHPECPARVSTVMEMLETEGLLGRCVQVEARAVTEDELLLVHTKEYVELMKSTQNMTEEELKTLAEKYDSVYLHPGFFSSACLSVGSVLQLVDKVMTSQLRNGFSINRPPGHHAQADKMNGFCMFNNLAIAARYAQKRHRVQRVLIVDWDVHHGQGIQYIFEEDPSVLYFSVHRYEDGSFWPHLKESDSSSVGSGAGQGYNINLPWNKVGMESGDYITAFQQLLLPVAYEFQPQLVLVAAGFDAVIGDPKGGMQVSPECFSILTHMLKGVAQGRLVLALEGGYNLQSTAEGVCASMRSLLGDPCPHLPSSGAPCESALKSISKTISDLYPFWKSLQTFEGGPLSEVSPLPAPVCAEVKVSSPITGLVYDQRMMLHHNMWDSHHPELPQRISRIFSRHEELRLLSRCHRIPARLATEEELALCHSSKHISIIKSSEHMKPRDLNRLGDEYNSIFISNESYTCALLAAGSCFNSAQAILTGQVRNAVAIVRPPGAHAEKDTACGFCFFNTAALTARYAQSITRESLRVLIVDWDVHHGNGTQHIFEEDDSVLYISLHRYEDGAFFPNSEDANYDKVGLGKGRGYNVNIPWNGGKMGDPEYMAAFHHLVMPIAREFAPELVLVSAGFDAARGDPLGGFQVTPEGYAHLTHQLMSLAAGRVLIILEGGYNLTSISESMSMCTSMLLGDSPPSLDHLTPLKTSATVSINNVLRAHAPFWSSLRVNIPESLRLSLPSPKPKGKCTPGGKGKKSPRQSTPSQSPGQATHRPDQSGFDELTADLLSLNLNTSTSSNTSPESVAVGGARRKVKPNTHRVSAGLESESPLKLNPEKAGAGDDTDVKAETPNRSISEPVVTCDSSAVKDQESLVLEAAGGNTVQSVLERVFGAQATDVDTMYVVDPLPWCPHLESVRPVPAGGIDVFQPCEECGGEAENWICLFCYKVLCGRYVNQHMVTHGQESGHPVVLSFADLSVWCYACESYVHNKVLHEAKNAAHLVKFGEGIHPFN
Put plainly: Irreversible inhibition of Danio rerio HDAC6 H573A mutant catalytic domain 2 assessed as enzyme catalysed ring opening by measuring reduction in 2-(Benzylamino)pyrimidine-5-carbohydrazide formation at 100 uM incubated overnight by LC-MS analysis. The procedure, abridged:
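Zebrafish HDAC6 CD2 mutants were made by site-directed mutagenesis and expressed in BL21(DE3). Enzyme at 50 μM was incubated overnight with 100 μM inhibitor in 50 mM HEPES pH 7.5, 100 mM KCl, 1 mM TCEP, 5% glycerol; an enzyme-free control was included. Protein was methanol-precipitated and filtered, and products were analysed by C18 UPLC-MS with a 2-min gradient.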

The target in experiment [3] is T2, Protein deacetylase HDAC6 (Homo sapiens) (UniProt Q9UBN7).
T2 sequence (whole entry): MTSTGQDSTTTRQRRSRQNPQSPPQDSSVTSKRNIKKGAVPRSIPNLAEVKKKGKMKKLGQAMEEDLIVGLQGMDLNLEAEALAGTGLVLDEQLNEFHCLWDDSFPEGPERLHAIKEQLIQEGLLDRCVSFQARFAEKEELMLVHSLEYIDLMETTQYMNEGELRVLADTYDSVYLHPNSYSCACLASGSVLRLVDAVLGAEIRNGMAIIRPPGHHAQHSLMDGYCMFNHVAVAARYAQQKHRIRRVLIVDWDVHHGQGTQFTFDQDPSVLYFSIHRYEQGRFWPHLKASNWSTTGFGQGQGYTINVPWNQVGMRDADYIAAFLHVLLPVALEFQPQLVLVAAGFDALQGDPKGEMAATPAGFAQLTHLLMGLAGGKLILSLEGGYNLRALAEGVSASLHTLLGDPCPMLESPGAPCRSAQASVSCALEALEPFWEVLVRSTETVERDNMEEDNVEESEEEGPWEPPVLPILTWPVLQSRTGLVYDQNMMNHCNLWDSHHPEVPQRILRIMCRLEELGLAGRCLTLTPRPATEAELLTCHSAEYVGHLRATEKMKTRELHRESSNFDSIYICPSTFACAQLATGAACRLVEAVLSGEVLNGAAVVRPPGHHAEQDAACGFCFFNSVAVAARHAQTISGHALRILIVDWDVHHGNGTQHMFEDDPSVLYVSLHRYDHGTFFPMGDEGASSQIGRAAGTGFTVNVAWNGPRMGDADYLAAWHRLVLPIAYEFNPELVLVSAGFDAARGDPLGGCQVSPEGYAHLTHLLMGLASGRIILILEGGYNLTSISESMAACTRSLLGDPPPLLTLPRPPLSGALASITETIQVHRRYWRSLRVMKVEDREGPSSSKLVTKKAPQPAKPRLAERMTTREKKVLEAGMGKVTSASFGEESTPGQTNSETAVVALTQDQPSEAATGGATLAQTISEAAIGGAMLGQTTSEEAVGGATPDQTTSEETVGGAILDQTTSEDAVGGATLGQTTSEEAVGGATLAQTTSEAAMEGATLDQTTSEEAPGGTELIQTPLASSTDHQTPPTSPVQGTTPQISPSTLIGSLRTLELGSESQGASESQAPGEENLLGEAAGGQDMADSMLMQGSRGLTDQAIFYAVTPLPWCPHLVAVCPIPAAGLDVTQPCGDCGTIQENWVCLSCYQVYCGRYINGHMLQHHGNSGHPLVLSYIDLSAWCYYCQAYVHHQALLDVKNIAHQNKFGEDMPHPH
Description: Irreversible inhibition of N-terminal GST tagged human recombinant HDAC6 (1 to 1215 residues) expressed in Sf9 insect cells using Z-Lys(Ac)-AMC as fluorogenic substrate at 2.5 uM preincubated for 1 hr followed by 100-fold dilution and substrate addition measured every 0.5 mins for 60 mins by microplate reader analysis. The procedure, abridged:
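It was then diluted 100-fold in buffer or in inhibitor at the original concentration. Finals were 220 pg/μL enzyme, 93 μM ZMAL and 20 ng/μL trypsin. AMC release was read every 0.5 min for 60 min at 37 °C; triplicates.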

Active and inactive are the calls of the source. The rule behind the calls is not given here.

Chain of Histone deacetylase 1 (Homo sapiens) (Q13547 whole entry, the tested form may be a part): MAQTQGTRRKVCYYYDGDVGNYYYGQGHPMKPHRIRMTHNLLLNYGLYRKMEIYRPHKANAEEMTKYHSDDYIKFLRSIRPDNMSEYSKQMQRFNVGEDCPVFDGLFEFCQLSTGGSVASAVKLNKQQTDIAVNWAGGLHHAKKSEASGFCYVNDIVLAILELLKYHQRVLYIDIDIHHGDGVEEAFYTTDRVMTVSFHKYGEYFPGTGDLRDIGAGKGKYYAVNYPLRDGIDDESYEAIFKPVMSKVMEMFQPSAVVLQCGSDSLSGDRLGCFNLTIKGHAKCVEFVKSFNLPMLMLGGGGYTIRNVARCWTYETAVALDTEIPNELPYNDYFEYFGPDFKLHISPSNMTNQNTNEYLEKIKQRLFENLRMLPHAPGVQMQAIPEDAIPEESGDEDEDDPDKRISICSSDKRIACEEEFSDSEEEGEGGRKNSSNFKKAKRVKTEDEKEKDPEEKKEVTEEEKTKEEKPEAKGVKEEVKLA

As to `FC(F)c1nnc(-c2cnc(NCc3ccccc3)nc2)o1`, in experiment [1], the inhibition is less than 15%. Further, the inhibition result in experiment [2] and in experiment [3] was “Active” throughout.

As for `FC(F)(F)c1nnc(-c2cnc(NCc3ccccc3)nc2)o1`, the inhibition in experiment [1] was less than 15%. Moreover, the inhibition entry in experiment [2] is “Active”.
